Blank lines part the entries; values can stand above or below the compound they belong to.
Columns and labels:
HeLa = experiment: Cytotoxicity against human HeLa cells after 48 hrs by MTT assay; type: functional, cell-based
[1] = Therapeutic index, ratio of IC50 for human CD34-positive blood stem/progenitor cells to IC50 for human MA9.3 cells; conditions: CD34-positive blood stem/progenitor cells versus MA9.3 cells, read-out: Ratio IC50
How it was run: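 Cytotoxicity was measured in parallel on non-cancerous human CD34+ blood stem/progenitor cells (UCB) and on the MA9.3 AML line, which was made by introducing the MLL-AF9 oncogene into human CD34+ cells. The index is IC50 in CD34+ cells divided by IC50 in MA9.3, reported as mean ± error.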

[2] = Cytotoxicity against human MA9.3 cells after 48 hrs by MTT assay; type: functional, cell-based
How it was run: (§1)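 Non-transformed human CD34+ blood stem/progenitor cells from umbilical cord blood were run alongside MA9.3, an AML line made by introducing the MLL-AF9 oncogene into human CD34+ cells. IC50 was determined on each cell type. Therapeutic index is the ratio between the MA9.3 and CD34+ IC50 values.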

[3] = Cytotoxicity against human CD34-positive blood stem/progenitor cells after 48 hrs by MTT assay; type: cell-based; how it was run: as §1
MDA-MB-468 = experiment: Growth inhibition of human MDA-MB-468 cells after 48 hrs by sulforhodamine B assay; type: functional; conditions: MDA-MB-468, 48 h
How it was run: (§2)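 Run in the National Cancer Institute 60-cell-line panel screen. Viability was read by sulforhodamine B staining of total protein content, so it reflects cell number rather than metabolic activity. Values are reported as GI50.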

T47D = experiment: Growth inhibition of human T47D cells after 48 hrs by sulforhodamine B assay; type: functional
How it was run: (§3)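 Run within the National Cancer Institute 60-cell-line panel. Viability was read by sulforhodamine B staining of total cellular protein, as a measure of cell number rather than metabolic activity. GI50 values were taken from the panel data.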

Hs-578T = experiment: Growth inhibition of human Hs578T cells after 48 hrs by sulforhodamine B assay; type: functional; how it was run: as §2
BT-549 = experiment: Growth inhibition of human BT549 cells after 48 hrs by sulforhodamine B assay; type: functional; conditions: BT-549, 48 h; how it was run: as §2
MDA-MB-231 = experiment: Growth inhibition of human MDA-MB-231 cells after 48 hrs by sulforhodamine B assay; type: functional; conditions: MDA-MB-231, 48 h; how it was run: as §2
MCF7 = experiment: Growth inhibition of human MCF7 cells after 48 hrs by sulforhodamine B assay; type: functional; conditions: MCF7, 48 h; how it was run: as §2
DU-145 = experiment: Growth inhibition of human DU145 cells after 48 hrs by sulforhodamine B assay; type: functional; conditions: DU-145, 48 h; how it was run: as §2
PC-3 = experiment: Growth inhibition of human PC3 cells after 48 hrs by sulforhodamine B assay; type: functional; conditions: PC-3, 48 h; how it was run: as §2
UO-31 = experiment: Growth inhibition of human UO31 cells after 48 hrs by sulforhodamine B assay; type: functional; conditions: UO-31, 48 h; how it was run: as §3
SN12C = experiment: Growth inhibition of human SN12C cells after 48 hrs by sulforhodamine B assay; type: functional; how it was run: as §3
RXF 393 = experiment: Growth inhibition of human RXF393 cells after 48 hrs by sulforhodamine B assay; type: functional; conditions: RXF 393, 48 h; how it was run: as §2
CAKI-1 = experiment: Growth inhibition of human CAKI-1 cells after 48 hrs by sulforhodamine B assay; type: functional; conditions: CAKI-1, 48 h; how it was run: as §2
A498 = experiment: Growth inhibition of human A498 cells after 48 hrs by sulforhodamine B assay; type: functional; conditions: A498, 48 h; how it was run: as §2
ACHN = experiment: Growth inhibition of human ACHN cells after 48 hrs by sulforhodamine B assay; type: functional; how it was run: as §2
SK-OV-3 = experiment: Growth inhibition of human SKOV3 cells after 48 hrs by sulforhodamine B assay; type: functional; conditions: SK-OV-3, 48 h; how it was run: as §2
786-0 = experiment: Growth inhibition of human 786-0 cells after 48 hrs by sulforhodamine B assay; type: functional; conditions: 786-0, 48 h; how it was run: as §2
[4] = Growth inhibition of human NCI-ADR-RES cells after 48 hrs by sulforhodamine B assay; type: functional; how it was run: as §2
OVCAR-4 = experiment: Growth inhibition of human OVCAR4 cells after 48 hrs by sulforhodamine B assay; type: functional; conditions: OVCAR-4, 48 h; how it was run: as §2
OVCAR-5 = experiment: Growth inhibition of human OVCAR5 cells after 48 hrs by sulforhodamine B assay; type: functional; conditions: OVCAR-5, 48 h; how it was run: as §2
IGROV-1 = experiment: Growth inhibition of human IGROV1 cells after 48 hrs by sulforhodamine B assay; type: functional; conditions: IGROV-1, 48 h; how it was run: as §2
OVCAR-3 = experiment: Growth inhibition of human OVCAR3 cells after 48 hrs by sulforhodamine B assay; type: functional; conditions: OVCAR-3, 48 h; how it was run: as §2
UACC-257 = experiment: Growth inhibition of human UACC257 cells after 48 hrs by sulforhodamine B assay; type: functional; conditions: UACC-257, 48 h; how it was run: as §3
UACC-62 = experiment: Growth inhibition of human UACC62 cells after 48 hrs by sulforhodamine B assay; type: functional; conditions: UACC-62, 48 h; how it was run: as §3
SK-MEL-28 = experiment: Growth inhibition of human SK-MEL-28 cells after 48 hrs by sulforhodamine B assay; type: functional; conditions: SK-MEL-28, 48 h; how it was run: as §2
SK-MEL-5 = experiment: Growth inhibition of human SK-MEL-5 cells after 48 hrs by sulforhodamine B assay; type: functional; conditions: SK-MEL-5, 48 h; how it was run: as §2
MDA-MB-435 = experiment: Growth inhibition of human MDA-MB-435 cells after 48 hrs by sulforhodamine B assay; type: functional; conditions: MDA-MB-435, 48 h; how it was run: as §2
SK-MEL-2 = experiment: Growth inhibition of human SK-MEL-2 cells after 48 hrs by sulforhodamine B assay; type: functional; conditions: SK-MEL-2, 48 h; how it was run: as §2
Malme-3M = experiment: Growth inhibition of human MALME-3M cells after 48 hrs by sulforhodamine B assay; type: functional; how it was run: as §2
M14 = experiment: Growth inhibition of human M14 cells after 48 hrs by sulforhodamine B assay; type: functional; conditions: M14, 48 h; how it was run: as §2
U-251 = experiment: Growth inhibition of human U251 cells after 48 hrs by sulforhodamine B assay; type: functional; conditions: U-251, 48 h; how it was run: as §3
LOX IMVI = experiment: Growth inhibition of human LOXIMVI cells after 48 hrs by sulforhodamine B assay; type: functional; how it was run: as §2
SNB-19 = experiment: Growth inhibition of human SNB19 cells after 48 hrs by sulforhodamine B assay; type: functional; conditions: SNB-19, 48 h; how it was run: as §3
SNB-75 = experiment: Growth inhibition of human SNB75 cells after 48 hrs by sulforhodamine B assay; type: functional; conditions: SNB-75, 48 h; how it was run: as §3
SF-295 = experiment: Growth inhibition of human SF295 cells after 48 hrs by sulforhodamine B assay; type: functional; conditions: SF-295, 48 h; how it was run: as §2
SF-539 = experiment: Growth inhibition of human SF539 cells after 48 hrs by sulforhodamine B assay; type: functional; conditions: SF-539, 48 h; how it was run: as §2
SW-620 = experiment: Growth inhibition of human SW620 cells after 48 hrs by sulforhodamine B assay; type: functional; conditions: SW-620, 48 h; how it was run: as §3
SF-268 = experiment: Growth inhibition of human SF268 cells after 48 hrs by sulforhodamine B assay; type: functional; conditions: SF-268, 48 h; how it was run: as §2
HT-29 = experiment: Growth inhibition of human HT-29 cells after 48 hrs by sulforhodamine B assay; type: functional; conditions: HT-29, 48 h; how it was run: as §2
KM12 = experiment: Growth inhibition of human KM12 cells after 48 hrs by sulforhodamine B assay; type: functional; conditions: KM12, 48 h; how it was run: as §2
HCT-15 = experiment: Growth inhibition of human HCT15 cells after 48 hrs by sulforhodamine B assay; type: functional; conditions: HCT-15, 48 h; how it was run: as §2
HCT-116 = experiment: Growth inhibition of human HCT116 cells after 48 hrs by sulforhodamine B assay; type: functional; conditions: HCT-116, 48 h; how it was run: as §2
COLO 205 = experiment: Growth inhibition of human COLO205 cells after 48 hrs by sulforhodamine B assay; type: functional; conditions: COLO 205, 48 h; how it was run: as §2
[5] = Growth inhibition of human HCC2998 cells after 48 hrs by sulforhodamine B assay; type: functional; conditions: HCC 2998, 48 h; how it was run: as §2
NCI-H460 = experiment: Growth inhibition of human NCI-H460 cells after 48 hrs by sulforhodamine B assay; type: functional; conditions: NCI-H460, 48 h; how it was run: as §2
NCI-H522 = experiment: Growth inhibition of human NCI-H522 cells after 48 hrs by sulforhodamine B assay; type: functional; conditions: NCI-H522, 48 h; how it was run: as §2
NCI-H322M = experiment: Growth inhibition of human NCI-H322M cells after 48 hrs by sulforhodamine B assay; type: functional; how it was run: as §2
NCI-H23 = experiment: Growth inhibition of human NCI-H23 cells after 48 hrs by sulforhodamine B assay; type: functional; conditions: NCI-H23, 48 h; how it was run: as §2
HOP-92 = experiment: Growth inhibition of human HOP92 cells after 48 hrs by sulforhodamine B assay; type: functional; conditions: HOP-92, 48 h; how it was run: as §2
NCI-H226 = experiment: Growth inhibition of human NCI-H226 cells after 48 hrs by sulforhodamine B assay; type: functional; conditions: NCI-H226, 48 h; how it was run: as §2
[6] = Growth inhibition of human EKVX cells after 48 hrs by sulforhodamine B assay; type: functional; how it was run: as §2
HOP-62 = experiment: Growth inhibition of human HOP62 cells after 48 hrs by sulforhodamine B assay; type: functional; conditions: HOP-62, 48 h; how it was run: as §2
RPMI-8226 = experiment: Growth inhibition of human RPMI8226 cells after 48 hrs by sulforhodamine B assay; type: functional; conditions: RPMI-8226, 48 h; how it was run: as §2
SR = experiment: Growth inhibition of human SR cells after 48 hrs by sulforhodamine B assay; type: functional; how it was run: as §3
MOLT-4 = experiment: Growth inhibition of human MOLT4 cells after 48 hrs by sulforhodamine B assay; type: functional; conditions: MOLT-4, 48 h; how it was run: as §2

SMILES: CC(C)N(CCOc1ccc(O)cc1)c1ccccc1
IC50 (HeLa): 53 µM

GI50 (MDA-MB-468): 10 µM
GI50 (T47D): 10.2 µM
GI50 (BT-549): 6.6 µM
GI50 (MDA-MB-231): 0.9 µM
GI50 (MCF7): 2.2 µM
GI50 (DU-145): 3.2 µM
GI50 (PC-3): 6 µM
GI50 (ACHN): 0.4 µM
GI50 (SK-OV-3): 7.2 µM
GI50 (786-0): 3.6 µM
GI50 (OVCAR-4): 10.5 µM
GI50 (OVCAR-5): 11.5 µM
GI50 (OVCAR-3): 4.2 µM
GI50 (SK-MEL-28): 14.8 µM
GI50 (SK-MEL-5): 2.6 µM
GI50 (MDA-MB-435): 2.6 µM
GI50 (SK-MEL-2): 11.8 µM
GI50 (U-251): 3 µM
GI50 (SW-620): 10 µM
GI50 (HT-29): 14.5 µM
GI50 (HCT-15): 10 µM
GI50 (HCT-116): 4.1 µM
GI50 (COLO 205): 20 µM
GI50 (NCI-H460): 2.2 µM
GI50 (NCI-H522): 2 µM
GI50 (NCI-H322M): 11 µM
GI50 (NCI-H23): 2.1 µM
GI50 (NCI-H226): 11.2 µM
GI50 (RPMI-8226): 3.8 µM
GI50 (MOLT-4): 1.3 µM
SMILES: Oc1ccc(OCCN(CCOc2ccc(O)cc2)c2ccccc2)cc1
selectivity ratio [1]: 5.3
IC50 [2]: 3 µM
IC50 [3]: 16 µM
GI50 (Hs-578T): 14.5 µM
GI50 (UO-31): 1.5 µM
GI50 (SN12C): 4.7 µM
GI50 (RXF 393): 2.6 µM
GI50 (CAKI-1): 0.4 µM
GI50 (A498): 5.3 µM
GI50 [4]: 1.2 µM
GI50 (IGROV-1): 3.6 µM
GI50 (UACC-257): 12.6 µM
GI50 (UACC-62): 2.9 µM
GI50 (Malme-3M): 2.2 µM
GI50 (M14): 1.6 µM
GI50 (LOX IMVI): 2.2 µM
GI50 (SNB-19): 11.2 µM
GI50 (SNB-75): 5.3 µM
GI50 (SF-295): 2.1 µM
GI50 (SF-539): 2.8 µM
GI50 (SF-268): 3.2 µM
GI50 (KM12): 4.7 µM
GI50 [5]: 4.7 µM
GI50 (HOP-92): 3.7 µM
GI50 [6]: 5.8 µM
GI50 (HOP-62): 8.9 µM
GI50 (SR): 0.5 µM
IC50 (HeLa): 11 µM

— ChEMBL document CHEMBL2380239, “Novel ROS-activated agents utilize a tethered amine to selectively target acute myeloid leukemia” (Bioorg Med Chem Lett, 2013)
